Measurements published in ChEMBL document CHEMBL2062397, “N-heterocyclic dicarboxylic acids: broad-spectrum inhibitors of metallo-β-lactamases with co-antibacterial effect against antibiotic-resistant bacteria” (Bioorg Med Chem Lett, 2012).
The source made the active and inactive calls. The calls are words filed in the database; no cut-off is given here.

Columns and labels:
[1] = test system: Escherichia coli BL21(DE3); assay: Inhibition of Imis in Escherichia coli BL21(DE3) assessed as reduction in cefazolin MIC after 24 hrs by macrobroth dilution assay; set-up: scale not given: the % may be the effect or the level left; conditions: in the assay text read “imipenem” for “cefazolin”
In short: (§1)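 Macrobroth twofold antibiotic dilutions in Mueller–Hinton medium, tubes with or without inhibitor. Strains were E. coli BL21(DE3) carrying pMSZ02-CcrA, pET-26b-ImiS or pET26b-L1, and K. pneumoniae ATCC 700603. Incubated 37 °C for 24 h; MIC read. Duplicate.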

[2] = test system: Escherichia coli BL21(DE3); assay: Inhibition of CcrA in Escherichia coli BL21(DE3) assessed as reduction in cefazolin MIC for after 24 hrs by macrobroth dilution assay; set-up: scale not given: the % may be the effect or the level left; in short: as §1
Staphylococcus aureus [3] = assay: Inhibition of metallo-beta-lactamase in methicillin-resistant Staphylococcus aureus isolate 1 assessed as reduction in cefazolin MIC after 24 hrs by macrobroth dilution assay
In short: (§2)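 Macrobroth twofold dilution in Mueller–Hinton (MH) medium. Each tube held inhibitor stock plus antibiotic from a 1280 µg/ml stock, serially twofold diluted. Final inoculum was 5 × 10⁵ CFU/ml. MIC was read after 24 h at 37 °C, with inhibitor present or absent, in duplicate.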

Staphylococcus aureus [4] = assay: Inhibition of metallo-beta-lactamase in methicillin-resistant Staphylococcus aureus isolate 1 assessed as reduction in vancomycin MIC after 24 hrs by macrobroth dilution assay; in short: as §2
[5] = Noncompetitive inhibition of CcrA using cezafolin as substrate incubated for 30 mins prior to substrate addition by Lineweaver-burk plot analysis
In short: (§3)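 Purified CcrA (Bacteroides fragilis) or L1 (S. maltophilia), over-expressed. Cefazolin substrate at several concentrations, inhibitor concentration varied from 0. Enzyme and inhibitor preincubated 30 min. Run in 50 mM Tris pH 7.0 at 25 °C with UV–Vis spectrophotometric read-out. Inhibition mode from Lineweaver–Burk plots; Ki determined.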

[6] = Noncompetitive inhibition of ImiS using imipenem as substrate incubated for 30 mins prior to substrate addition by Lineweaver-burk plot analysis
Klebsiella pneumoniae = assay: Inhibition of metallo-beta-lactamase in Klebsiella pneumoniae ATCC 700603 assessed as reduction in cefazolin MIC after 24 hrs by macrobroth dilution assay; in short: as §1
Staphylococcus aureus [7] = assay: Inhibition of metallo-beta-lactamase in methicillin-resistant Staphylococcus aureus isolate 2 assessed as reduction in vancomycin MIC after 24 hrs by macrobroth dilution assay; in short: as §2
[8] = Inhibition of L1 using cezafolin as substrate up to 50 uM incubated for 30 mins prior to substrate addition
Staphylococcus aureus [9] = assay: Inhibition of metallo-beta-lactamase in methicillin-resistant Staphylococcus aureus isolate 2 assessed as reduction in cefazolin MIC after 24 hrs by macrobroth dilution assay; in short: as §2
[10] = test system: Escherichia coli BL21(DE3); assay: Inhibition of L1 in Escherichia coli BL21(DE3) assessed as reduction in cefazolin MIC after 24 hrs by macrobroth dilution assay; in short: as §1
[11] = Inhibition of ImiS using imipenem as substrate up to 50 uM incubated for 30 mins prior to substrate addition
[12] = Competitive inhibition of L1 using cezafolin as substrate incubated for 30 mins prior to substrate addition by Lineweaver-burk plot analysis; in short: as §3
[13] = Competitive inhibition of CcrA using cezafolin as substrate incubated for 30 mins prior to substrate addition by Lineweaver-burk plot analysis; in short: as §3
[14] = Inhibition of CcrA using cezafolin as substrate up to 50 uM incubated for 30 mins prior to substrate addition
[15] = Competitive inhibition of ImiS using imipenem as substrate incubated for 30 mins prior to substrate addition by Lineweaver-burk plot analysis

| SMILES | Activity [1] | Activity [2] | Activity (Staphylococcus aureus [3]) | Activity (Staphylococcus aureus [4]) | Ki [5] | Ki [6] | Activity (Klebsiella pneumoniae) | Activity (Staphylococcus aureus [7]) | inhibition [8] | Activity (Staphylococcus aureus [9]) | Activity [10] | inhibition [11] | Ki [12] | Ki [13] | inhibition [14] | Ki [15] |
| --- | --- | --- | --- | --- | --- | --- | --- | --- | --- | --- | --- | --- | --- | --- | --- | --- |
| Sc1nnc(-c2ccccn2)s1 | 50% | 50% | inactive | inactive | 5400 nM | 3500 nM | inactive | inactive | inactive | inactive | inactive | – | – | – | – | – |
| O=C(O)C1CCC(C(=O)O)N1 (configuration not stated) | inactive | Active | inactive | inactive | – | – | Active | inactive | – | inactive | Active | inactive | 690 nM | 730 nM | – | – |
| S=c1[nH]nc(-c2ccncc2)s1 | 50% | 50% | inactive | inactive | 5900 nM | 6800 nM | inactive | inactive | inactive | inactive | inactive | – | – | – | – | – |
| Sc1nnc(-c2ccncc2)[nH]1 | inactive | inactive | inactive | inactive | – | – | inactive | inactive | inactive | inactive | inactive | inactive | – | – | inactive | – |
| O=C(O)C1COC(C(=O)O)N1 (configuration not stated) | inactive | Active | inactive | inactive | – | – | Active | inactive | – | inactive | Active | inactive | 1900 nM | 1100 nM | – | – |
| Sc1nnc(-c2ccccn2)[nH]1 | inactive | inactive | inactive | inactive | – | – | inactive | inactive | inactive | inactive | inactive | inactive | – | – | inactive | – |
| O=C(O)C1CSC(C(=O)O)N1 (configuration not stated) [TIDIACIC] | Active | Active | inactive | inactive | – | – | Active | inactive | – | inactive | Active | – | 1800 nM | 640 nM | – | 7100 nM |
